From ChEMBL document CHEMBL4251676, “Precursor-Directed Biosynthesis of Phenylbenzoisoquinolindione Alkaloids and the Discovery of a Phenylphenalenone-Based Plant Defense Mechanism” (J Nat Prod, 2018)
Active and inactive are the calls of the source. The calls are words filed in the database; no cut-off is given here.

How the values were obtained:
Format in all cases: functional, organism-based
Escherichia coli = assay: Antimicrobial activity against Escherichia coli isolate 458 after 18 hrs
Procedure, shortened: (§1)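 Ciprofloxacin and amphotericin B were run alongside as reference antimicrobials.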

[1] = test system: Sporobolomyces salmonicolor; assay: Antimicrobial activity against Sporidiobolus salmonicolor isolate 549 after 18 hrs; procedure, shortened: as §1
Staphylococcus aureus = assay: Antimicrobial activity against methicillin-resistant Staphylococcus aureus isolate 134/93 after 18 hrs

Compound | Activity (Escherichia coli) | Activity [1] | Activity (Staphylococcus aureus)
O=C1C(O)=Cc2cn([C@@H](Cc3ccccc3)C(=O)O)c(=O)c3ccc(-c4ccccc4)c1c23 | inactive | inactive | inactive
COC1=Cc2cn([C@@H](Cc3ccc(O)cc3)C(=O)O)c(=O)c3ccc(-c4ccccc4)c(c23)C1=O | inactive | inactive | inactive
COC1=Cc2cn([C@H](Cc3ccccc3)C(=O)O)c(=O)c3ccc(-c4ccccc4)c(c23)C1=O | inactive | inactive | inactive
C[C@@H]1[C@H](O)[C@@H](C)/C=C/C=C/C=C/C=C/C=C/C=C/C=C/[C@H](O[C@@H]2O[C@H](C)[C@@H](O)[C@H](N)[C@@H]2O)C[C@@H]2O[C@](O)(C[C@@H](O)C[C@@H](O)[C@H](O)CC[C@@H](O)C[C@@H](O)CC(=O)O[C@H]1C)C[C@H](O)[C@H]2C(=O)O | Active | Active | 
O=C1OCc2cc(O)c(O)c3c(-c4ccccc4)ccc1c23 | Active | Active | 
CC(C)C[C@H](C(=O)O)n1cc2c3c(c(-c4ccccc4)ccc3c1=O)C(=O)C(O)=C2 | inactive | inactive | inactive
CC(C)C[C@@H](C(=O)O)n1cc2c3c(c(-c4ccccc4)ccc3c1=O)C(=O)C(O)=C2 | inactive | inactive | inactive
O=C1C(O)=Cc2cn([C@H](Cc3ccccc3)C(=O)O)c(=O)c3ccc(-c4ccccc4)c1c23 | inactive | inactive | inactive
CSCC[C@@H](C(=O)O)n1cc2c3c(c(-c4ccccc4)ccc3c1=O)C(=O)C(O)=C2 | inactive | inactive | inactive
O=C1C(O)=Cc2cn(CCO)c(=O)c3ccc(-c4ccccc4)c1c23 | inactive | inactive | inactive
O=C(O)CC(=O)OC[C@H]1O[C@@H](Oc2c(O)cc3c4c(ccc(-c5ccccc5)c24)C(=O)OC3)[C@H](O)[C@@H](O)[C@@H]1O | Active | Active | 
COC1=Cc2cn([C@H](CC(C)C)C(=O)O)c(=O)c3ccc(-c4ccccc4)c(c23)C1=O | inactive | inactive | inactive
COC1OC(=O)c2ccc(-c3ccccc3)c3c(O)c(O)cc1c23 (configuration not stated) |  |  | Active
O=C1C(O)=Cc2cn(CCCC[C@@H](C(=O)O)n3cc4c5c(c(-c6ccccc6)ccc5c3=O)C(=O)C(O)=C4)c(=O)c3ccc(-c4ccccc4)c1c23 | inactive | inactive | inactive
COC1=Cc2cn([C@@H](Cc3ccccc3)C(=O)O)c(=O)c3ccc(-c4ccccc4)c(c23)C1=O | inactive | inactive | inactive
COc1cc2c3c(ccc(-c4ccccc4)c3c1O[C@@H]1O[C@H](COC(=O)CC(=O)O)[C@@H](O)[C@H](O)[C@H]1O)C(=O)OC2 | Active | Active | 
O=C1OC(O)c2cc(O)c(O)c3c(-c4ccccc4)ccc1c23 (configuration not stated) |  |  | Active
COc1cc2c3c(ccc(-c4ccccc4)c3c1O)C(=O)OC2OC (configuration not stated) |  |  | Active
O=C1OC(C(=O)O)c2cc(O)c(O[C@@H]3O[C@H](CO)[C@@H](O)[C@H](O)[C@H]3O)c3c(-c4ccccc4)ccc1c23 (some centres not stated) | Active | Active | 
O=C1C(O)=Cc2coc(=O)c3ccc(-c4ccccc4)c1c23 |  |  | Active
O=C1OC(C(=O)O)c2cc(O)c(O)c3c(-c4ccccc4)ccc1c23 (configuration not stated) | Active | Active | 
COC1=Cc2cn([C@@H](Cc3c[nH]c4ccccc34)C(=O)O)c(=O)c3ccc(-c4ccccc4)c(c23)C1=O | inactive | inactive | inactive
O=C(O)c1cn(C2CC2)c2cc(N3CCNCC3)c(F)cc2c1=O | Active | Active | 
O=C1C(O)=Cc2c3n(c(=O)c4ccc(-c5ccccc5)c1c24)[C@H](C(=O)O)CS3 | inactive | inactive | inactive
